Laboratory results taken from ChEMBL document CHEMBL1126808, “Asymmetric synthesis and biological evaluation of beta-L-(2R,5S)- and alpha-L-(2R,5R)-1,3-oxathiolane-pyrimidine and -purine nucleosides as potential anti-HIV agents” (J Med Chem, 1993).

What was measured:
[1] = tested on: Human immunodeficiency virus 1; test: Cytotoxicity against human peripheral blood mononuclear (PBM) cells […]; format: functional
How it was run: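 Uninfected PHA-stimulated human PBM cells were cultured with or without drug, then aliquots were counted in trypan blue. IC50 came from a median-effect plot of dose–effect data.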

[2] = tested on: Human immunodeficiency virus; test: Anti-HIV-1 activity against human peripheral blood mononuclear (PBM) cells infected with HIV-1 strain LAV; format: functional, organism-based
How it was run: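 Mitogen-stimulated human PBM cells infected with HIV-1 LAV at MOI 0.1 (titred by limiting dilution in PBM cells). Compounds were diluted into medium from 40 mM DMSO stocks (final DMSO <0.25%) and added about 45 min after infection. Read-out was supernatant RT level. EC50 came from a median-effect plot of dose–effect data.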

EC50 ([2]; Human immunodeficiency virus 1) [µM]	EC50 [2] [µM]	SMILES	IC50 [1] [µM]
4.4	–	Cc1cn([C@H]2CS[C@H](CO)O2)c(=O)[nH]c1=O	> 100
16.3	–	Nc1nc(F)nc2c1ncn2[C@@H]1CS[C@H](CO)O1	> 100
2.75	–	OC[C@@H]1O[C@@H](n2cnc3c(Cl)ncnc32)CS1	> 100
1.9	–	Cc1cn([C@@H]2CS[C@H](CO)O2)c(=O)nc1N	> 100
–	0.06	Nc1ccn([C@@H]2CS[C@H](CO)O2)c(=O)n1 (stereo in doubt; form 2) [LAMIVUDINE]	–
11.7	–	O=c1ccn([C@@H]2CS[C@H](CO)O2)c(=O)[nH]1	> 100
> 100	–	O=c1[nH]c(=O)n([C@@H]2CS[C@H](CO)O2)cc1Cl	> 100
42.1	–	Nc1nc(Cl)c2ncn([C@H]3CS[C@H](CO)O3)c2n1	> 100
> 100	–	OC[C@@H]1O[C@H](n2cnc3c(O)ncnc32)CS1	> 100
31.8	–	Nc1nc(=O)n([C@@H]2CS[C@H](CO)O2)cc1Cl	> 100
0.0013	–	Nc1nc(=O)n([C@@H]2CS[C@H](CO)O2)cc1F [EMTRICITABINE]	> 100
15.8	–	Nc1nc(F)nc2c1ncn2[C@H]1CS[C@H](CO)O1	> 100
10.2	–	Nc1nc(O)c2ncn([C@@H]3CS[C@H](CO)O3)c2n1	> 100
0.43	–	Nc1nc(=O)n([C@H]2CS[C@H](CO)O2)cc1F	> 100
92.9	–	O=c1[nH]c(=O)n([C@@H]2CS[C@H](CO)O2)cc1I	> 100
0.14	–	Nc1nc(=O)n([C@@H]2CS[C@H](CO)O2)cc1I	> 100
> 100	–	Nc1nc(=O)n([C@H]2CS[C@H](CO)O2)cc1Cl	> 100
78.9	–	Nc1ncnc2c1ncn2[C@H]1CS[C@H](CO)O1	> 100
> 100	–	O=c1[nH]c(=O)n([C@@H]2CS[C@H](CO)O2)cc1F	> 100
> 100	–	Nc1nc(=O)n([C@H]2CS[C@H](CO)O2)cc1Br	> 100

EC50 ([2]; Human immunodeficiency virus 1) [µM]	EC50 [2] [µM]	SMILES	IC50 [1] [µM]
–	0.21	Nc1ccn([C@@H]2CS[C@H](CO)O2)c(=O)n1 (stereo in doubt; form 1) [LAMIVUDINE]	–
> 100	–	Nc1nc(O)c2ncn([C@H]3CS[C@H](CO)O3)c2n1	> 100
157	–	O=c1[nH]c(=O)n([C@H]2CS[C@H](CO)O2)cc1I	> 100
> 100	–	O=c1[nH]c(=O)n([C@@H]2CS[C@H](CO)O2)cc1Br	> 100
–	10.1	Nc1ccn([C@@H]2CS[C@H](CO)O2)c(=O)n1 (stereo in doubt; 14) [LAMIVUDINE]	> 100
15	–	CNc1ncnc2c1ncn2[C@@H]1CS[C@H](CO)O1	> 100
–	0.0018	Nc1ccn([C@@H]2CS[C@H](CO)O2)c(=O)n1 (stereo in doubt; 13) [LAMIVUDINE]	–
13	–	CNc1ncnc2c1ncn2[C@H]1CS[C@H](CO)O1	> 100
1.01	–	Nc1ncnc2c1ncn2[C@@H]1CS[C@H](CO)O1	> 100
> 100	–	Nc1nc(=O)n([C@H]2CS[C@H](CO)O2)cc1I	> 100
9.8	–	Nc1nc(Cl)c2ncn([C@@H]3CS[C@H](CO)O3)c2n1	> 100
2.51	–	Nc1nc(=O)n([C@@H]2CS[C@H](CO)O2)cc1Br	> 100
1.44	–	OC[C@@H]1O[C@H](n2cnc3c(Cl)ncnc32)CS1	> 100
34.3	–	Cc1cn([C@@H]2CS[C@H](CO)O2)c(=O)[nH]c1=O	> 100
121	–	O=c1[nH]c(=O)n([C@H]2CS[C@H](CO)O2)cc1Br	> 100
> 100	–	O=c1[nH]c(=O)n([C@H]2CS[C@H](CO)O2)cc1Cl	> 100
> 100	–	OC[C@@H]1O[C@@H](n2cnc3c(O)ncnc32)CS1	> 100
> 100	–	O=c1[nH]c(=O)n([C@H]2CS[C@H](CO)O2)cc1F	> 100
32.8	–	O=c1ccn([C@H]2CS[C@H](CO)O2)c(=O)[nH]1	> 100
0.45	–	Cc1cn([C@H]2CS[C@H](CO)O2)c(=O)nc1N	> 100

SMILES	EC50 ([2]; Human immunodeficiency virus 1) [µM]	EC50 [2] [µM]	IC50 [1] [µM]
Cc1cn([C@H]2C[C@H](N=[N+]=[N-])[C@@H](CO)O2)c(=O)[nH]c1=O [ZIDOVUDINE]	0.004	–	> 100
